ChEMBL document CHEMBL5674869, “The Histone Methyltransferase Inhibitor A-366 Uncovers a Role for G9a/GLP in the Epigenetics of Leukemia” (PLoS One, 2015)
Activity calls are given as the source filed them. No cut-off for these calls is given here.

Tests used:
[1] = target: T1, Histone-lysine N-methyltransferase EHMT2 (Homo sapiens) (UniProt Q96KQ7); experiment: Inhibition of G9a in human PC-3 cells assessed as decrease in total H3 levels at 10 uM by In cell Western assay; type: cell-based
T1 sequence (whole entry): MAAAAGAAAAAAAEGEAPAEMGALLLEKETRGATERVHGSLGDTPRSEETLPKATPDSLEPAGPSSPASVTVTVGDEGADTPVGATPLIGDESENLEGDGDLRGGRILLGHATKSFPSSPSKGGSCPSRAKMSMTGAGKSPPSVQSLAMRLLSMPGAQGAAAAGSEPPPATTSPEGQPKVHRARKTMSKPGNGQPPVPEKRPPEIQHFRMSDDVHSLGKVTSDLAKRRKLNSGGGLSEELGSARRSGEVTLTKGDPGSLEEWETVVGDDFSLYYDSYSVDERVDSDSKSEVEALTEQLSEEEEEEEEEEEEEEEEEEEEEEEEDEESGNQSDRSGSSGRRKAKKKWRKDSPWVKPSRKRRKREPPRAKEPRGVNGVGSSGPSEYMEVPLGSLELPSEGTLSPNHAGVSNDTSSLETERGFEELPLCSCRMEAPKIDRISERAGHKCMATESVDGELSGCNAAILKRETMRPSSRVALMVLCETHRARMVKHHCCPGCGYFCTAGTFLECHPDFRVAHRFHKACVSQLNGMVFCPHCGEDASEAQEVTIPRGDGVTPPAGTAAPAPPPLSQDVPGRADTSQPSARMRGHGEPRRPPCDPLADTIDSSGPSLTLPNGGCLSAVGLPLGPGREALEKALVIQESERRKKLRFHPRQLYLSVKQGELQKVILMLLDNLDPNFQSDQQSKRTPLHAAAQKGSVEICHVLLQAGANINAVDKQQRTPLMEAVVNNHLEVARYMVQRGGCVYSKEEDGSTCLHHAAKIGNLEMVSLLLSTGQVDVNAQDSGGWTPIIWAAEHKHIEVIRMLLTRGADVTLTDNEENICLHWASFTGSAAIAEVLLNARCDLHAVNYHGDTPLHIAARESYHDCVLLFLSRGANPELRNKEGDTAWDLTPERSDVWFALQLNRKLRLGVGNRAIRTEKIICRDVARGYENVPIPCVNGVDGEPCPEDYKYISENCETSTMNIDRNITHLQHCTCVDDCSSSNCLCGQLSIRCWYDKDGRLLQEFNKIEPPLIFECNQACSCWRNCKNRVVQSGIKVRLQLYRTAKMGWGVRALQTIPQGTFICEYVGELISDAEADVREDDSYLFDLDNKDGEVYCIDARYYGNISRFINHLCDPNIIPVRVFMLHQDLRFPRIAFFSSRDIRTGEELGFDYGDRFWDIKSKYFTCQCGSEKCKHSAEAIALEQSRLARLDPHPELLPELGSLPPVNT
Procedure, shortened: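 PC-3 cells (5,000/well) adhered overnight, then treated in triplicate with DMSO or compound over a concentration range for 72 h at 37 °C, 5% CO2. Cells fixed in 3% formaldehyde, blocked in 1% BSA and co-stained 4 h for H3K9me2 (1:500) and total H3 (1:1000). Fluorescent secondaries read by Odyssey: 800 nm H3K9me2, 700 nm total H3.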

[2] = target: T1, Histone-lysine N-methyltransferase EHMT2 (Homo sapiens); experiment: Inhibition of G9a in human MDA-MB-231 cells assessed as slight decrease in […] levels at 0.3 to 3 uM after 72 hrs by Western blot analysis; type: cell-based; conditions: dose 0.3-3 µM
[3] = target: T1, Histone-lysine N-methyltransferase EHMT2 (Homo sapiens); experiment: Inhibition of G9a in human HT-1080 cells assessed as decrease in […] levels after 2 days by AlphaLisa assay; type: cell-based; conditions: time 2.0 day
Procedure, shortened: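 HT-1080 cells treated 2 days with compound over a concentration range. Viability read by CellTiter-Glo; H3K9me2 measured by AlphaLISA and normalized to viability. % inhibition calculated relative to untreated cells set as 0%.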

MV4-11 = experiment: Antitumor activity against human MV4-11 cells xenografted in SCID/beige mouse assessed as tumor growth inhibition at 30 mg/kg/day via osmotic-mini pump for 14 days; type: functional; conditions: MV4-11, 336 h, time 14 day
Procedure, shortened: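 MV4;11 cells mixed with 50% Matrigel, 5 x 10^6 cells injected subcutaneously in flank of 6–8 week old female SCID-beige mice. At ~200 mm3, mice allocated by tumor volume (n = 10/group). Dosed by osmotic mini-pump in 98% PEG-400/2% Tween-80 for 14 days. Calipers read 2 times weekly, V = (L x W2)/2. %TGI computed from control versus treated mean tumor volumes.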

MOLT-16 = experiment: Antiproliferative against human MOLT-16 cells after 5 days by Cell-Titer Glo assay; type: functional, cell-based; conditions: MOLT-16, 120 h
Procedure, shortened: (§1)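 ATCC tumor lines were grown in their recommended media with 10% FBS and STR-authenticated. Cells were exposed to compound for the stated number of days. Viable cells were read by CellTiter-Glo endpoint. Inhibition was the ratio of treated to untreated wells, with cell-free wells set as 100% inhibition. The EC50 was taken from the dose response.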

THP-1 = experiment: Antiproliferative against human THP-1 cells after 5 days by Cell-Titer Glo assay; type: functional, cell-based; conditions: THP-1, 120 h; procedure, shortened: as §1
RS4-11 = experiment: Antiproliferative against human RS4-11 cells after 5 days by Cell-Titer Glo assay; type: functional, cell-based; conditions: RS4-11, 120 h; procedure, shortened: as §1
RPMI-8226 = experiment: Antiproliferative against human RPMI-8226 cells after 5 days by Cell-Titer Glo assay; type: functional, cell-based; conditions: RPMI-8226, 120 h; procedure, shortened: as §1
OPM-2 = experiment: Antiproliferative against human OPM-2 cells after 5 days by Cell-Titer Glo assay; type: functional, cell-based; conditions: OPM-2, 120 h; procedure, shortened: as §1
L-363 = experiment: Antiproliferative against human L-363 cells after 5 days by Cell-Titer Glo assay; type: functional, cell-based; conditions: L-363, 120 h; procedure, shortened: as §1
NCI-H929 = experiment: Antiproliferative against human NCI-H929 cells after 5 days by Cell-Titer Glo assay; type: functional, cell-based; conditions: NCI-H929, 120 h; procedure, shortened: as §1
LN-229 = experiment: Antiproliferative against human LN-229 cells after 5 days by Cell-Titer Glo assay; type: functional, cell-based; conditions: LN-229, 120 h; procedure, shortened: as §1
LNCaP = experiment: Antiproliferative against human LNCaP cells after 5 days by Cell-Titer Glo assay; type: functional, cell-based; conditions: 120 h; procedure, shortened: as §1
NCI-H1975 = experiment: Antiproliferative against human NCI-H1975 cells after 5 days by Cell-Titer Glo assay; type: functional, cell-based; conditions: NCI-H1975, 120 h; procedure, shortened: as §1
Calu-1 = experiment: Antiproliferative against human Calu-1 cells after 5 days by Cell-Titer Glo assay; type: functional, cell-based; conditions: Calu-1, 120 h; procedure, shortened: as §1
NCI-H358 = experiment: Antiproliferative against human NCI-H358 cells after 5 days by Cell-Titer Glo assay; type: functional, cell-based; conditions: NCI-H358, 120 h; procedure, shortened: as §1
NCI-H441 = experiment: Antiproliferative against human NCI-H441 cells after 5 days by Cell-Titer Glo assay; type: functional, cell-based; conditions: NCI-H441, 120 h; procedure, shortened: as §1
[4] = Antiproliferative against human TC71 cells after 7 days by Cell-Titer Glo assay; type: functional, cell-based; conditions: TC-71, 168 h; procedure, shortened: as §1

inhibition [1] | inhibition [2] | inhibition [3] | EC50 (MOLT-16) | EC50 (THP-1) | EC50 (RS4-11) | EC50 (RPMI-8226) | EC50 (NCI-H929) | EC50 (LNCaP) | EC50 (NCI-H1975) | EC50 (Calu-1) | EC50 (NCI-H358) | EC50 (NCI-H441) | Compound | inhibition in vivo at 30 mg/kg/day (MV4-11) | EC50 (OPM-2) | EC50 (L-363) | EC50 (LN-229) | EC50 [4]
inactive | Active | Active | > 10 µM | > 10 µM | > 10 µM | > 10 µM | > 10 µM | > 10 µM | > 10 µM | > 10 µM | > 10 µM | > 10 µM | COc1cc2c(cc1OCCCN1CCCC1)N=C(N)C21CCC1 | 45% | > 10 µM | > 10 µM | > 10 µM | > 10 µM
Active | Active | Active | 0.2 µM | 4.9 µM | 3.1 µM | 5.1 µM | 4.6 µM | 0.3 µM | > 10 µM | 1.3 µM | 4.3 µM | 8.7 µM | COc1cc2c(NC3CCN(C(C)C)CC3)nc(C3CCCCC3)nc2cc1OCCCN1CCCC1 |  | 5.6 µM | 3.9 µM | 0.5 µM | 0.6 µM
